Results published in ChEMBL document CHEMBL1212693, “Dorsomorphin inhibits BMP signals required for embryogenesis and iron metabolism” (Nat Chem Biol, 2008).
Active and inactive are the calls of the source. No cut-off for these calls is given here.

Legend:
Danio rerio [1] = assay: Inhibition of iron-dextran conjugate-induced hepcidin mRNA expression in zebrafish at 23 ug/g, ip by qRT-PCR analysis; type: functional, organism-based
Method in brief: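 Adult zebrafish under tricaine were injected intraperitoneally with 10 µl iron-dextran (100 mg ml−1) plus compound (23 µg g−1) or DMSO vehicle; controls received dextran. Livers were taken 3 h later and RNA was extracted with Trizol. Hepcidin mRNA was measured by qRT-PCR and normalised to liver fatty acid binding protein mRNA, with n = 4 per group.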

Danio rerio [2] = organism: Danio rerio; assay: Inhibition of BMPR1 in zebrafish assessed as embryonic axis dorsalization at 20 uM treated at 2 hrs post-fertilization measured after 36 hrs in presence of 1 ng chordin morpholino
Method in brief: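 Wild-type zebrafish embryos injected with 1 ng chordin morpholino, then exposed to vehicle or compound (20 µM) at 2 h.p.f. Photographed at 36 h.p.f. to score the intermediate cell mass and ventral tail fin structures.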

[3] = (§1) Inhibition of BMPR1-mediated Smad-1 phosphorylation in BMP4-stimulated mouse PASMC treated 30 mins before BMP4 challenge measured after 30 mins by immunoblot analysis
Method in brief: (§2)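 Mouse PASMCs were held 24 h in 0.5% FCS RPMI, preincubated 30 min with a dose range of compound, then stimulated 30 min with BMP4. Phospho-SMAD1/5/8 and phospho-p38 were detected by immunoblot and quantitated by phosphorimager (RLU). IC50 was derived from a Hill plot of phospho-SMAD1/5/8 inhibition.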

Mus musculus [4] = organism: Mus musculus; assay: as §1; method in brief: as §2
Mus musculus [5] = organism: Mus musculus; assay: Inhibition of BMPR1-mediated Smad-1 phosphorylation in BMP4-stimulated mouse PASMC at 100 to 200 ng/ml treated 30 mins before BMP4 challenge measured after 30 mins by immunoblot analysis
Method in brief: (§3)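 Mouse PASMCs were serum-reduced 24 h in 0.5% FCS RPMI, pretreated 30 min with noggin or vehicle, then given BMP4 for 30 min. Lysates in SDS buffer were immunoblotted for phospho-SMAD1/5/8 and phospho-MAPK p38, and signals were quantitated by phosphorimager.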

Mus musculus [6] = organism: Mus musculus; assay: Inhibition of BMPR1-mediated MAPK p38 phosphorylation in BMP4-stimulated mouse PASMC at 100 to 200 ng/ml treated 30 mins before BMP4 challenge measured after 30 mins by immunoblot analysis; method in brief: as §3
Mus musculus [7] = organism: Mus musculus; assay: Inhibition of BMPR1-mediated Smad-5 phosphorylation in BMP4-stimulated mouse BMPR2 deficient PASMC at 4 uM treated 30 mins before BMP4 challenge measured after 30 mins by immunoblot analysis
Mus musculus [8] = organism: Mus musculus; assay: Inhibition of ALK2-mediated Smad-1 phosphorylation in BMPR2 deficient mouse PASMC at 10 uM by immunoblot analysis
Method in brief: (§4)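 BMPR-II–deficient mouse PASMCs (RPMI, 10% FBS) transiently transfected with constitutively active ALK2, ALK3 or ALK6 cDNA, or plasmid-only control. Incubated with or without compound (10 µM). Extracts lysed in SDS buffer, run on SDS-PAGE and immunoblotted for phospho-SMAD1/5/8; quantitated by phosphorimager.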

Mus musculus [9] = organism: Mus musculus; assay: Inhibition of ALK2-mediated Smad-5 phosphorylation in BMPR2 deficient mouse PASMC at 10 uM by immunoblot analysis; method in brief: as §4
Mus musculus [10] = organism: Mus musculus; assay: Inhibition of ALK6-mediated Smad-1 phosphorylation in BMPR2 deficient mouse PASMC at 10 uM by immunoblot analysis; method in brief: as §4
C2C12 = assay: Inhibition of BMPR1-mediated osteoblast differentiation in BMP4-stimulated mouse C2C12 cells assessed as decrease in alkaline phosphatase level at 4 uM by spectrophotometry; type: cell-based
Method in brief: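 C2C12 cells were seeded at 2,000 per well in DMEM with 2% FBS and treated in quadruplicate with BMP4 or BMP6 plus compound or vehicle. After 5 d, cells were lysed in TBS with 1% Triton X-100. Lysates were incubated 1 h with p-nitrophenylphosphate and alkaline phosphatase was read as absorbance at 405 nm. Cell count was measured by CyQuant in parallel wells.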

Hep 3B2 = assay: Inhibition of hepcidin mRNA expression in human Hep3B cells at 4 uM […] by qRT-PCR analysis; type: functional; conditions: 0.5 h
Danio rerio [11] = organism: Danio rerio; assay: Inhibition of BMPR1 in zebrafish assessed as penetrance of mild embryonic axis dorsalization at 10 uM treated at 6 to 8 hrs post-fertilization measured at 48 hrs; parameters: scale not given: the % may be the effect or the level left
Method in brief: (§5)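 Compound added at the stated times and concentrations. Gross morphology scored visually at up to 48 h.p.f. for dorsalization of the embryonic axis.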

Danio rerio [12] = organism: Danio rerio; assay: Inhibition of BMPR1 in zebrafish assessed as penetrance of normal embryonic axis dorsalization at 0.2 uM treated at 3 hrs post-fertilization measured at 48 hrs; parameters: scale not given: the % may be the effect or the level left
Danio rerio [13] = organism: Danio rerio; assay: Inhibition of BMPR1 in zebrafish assessed as severity of embryonic axis dorsalization at 0.5 uM treated at 3 hrs post-fertilization measured at 48 hrs; parameters: scale not given: the % may be the effect or the level left
Danio rerio [14] = organism: Danio rerio; assay: Inhibition of BMPR1 in zebrafish assessed as severity of embryonic axis dorsalization at 1 uM treated at 3 hrs post-fertilization measured at 48 hrs; parameters: scale not given: the % may be the effect or the level left
Danio rerio [15] = organism: Danio rerio; assay: Inhibition of BMPR1 in zebrafish assessed as penetrance of mild embryonic axis dorsalization at 2 uM treated at 3 hrs post-fertilization measured at 48 hrs; parameters: scale not given: the % may be the effect or the level left; method in brief: as §5
Danio rerio [16] = organism: Danio rerio; assay: Inhibition of BMPR1 in zebrafish assessed as severity of embryonic axis dorsalization at 5 uM treated at 3 hrs post-fertilization measured at 48 hrs; parameters: scale not given: the % may be the effect or the level left
Danio rerio [17] = organism: Danio rerio; assay: Inhibition of BMPR1 in zebrafish assessed as penetrance of mild embryonic axis dorsalization at 7.5 uM treated at 3 hrs post-fertilization measured at 48 hrs; parameters: scale not given: the % may be the effect or the level left; method in brief: as §5
Danio rerio [18] = organism: Danio rerio; assay: Inhibition of BMPR1 in zebrafish assessed as penetrance of normal embryonic axis dorsalization at 10 uM treated at 3 hrs post-fertilization measured at 48 hrs; parameters: scale not given: the % may be the effect or the level left
[19] = target: Vascular endothelial growth factor receptor 2 (Danio rerio) (UniProt Q5GIT4); assay: Inhibition of KDR in zebrafish assessed as embryonic axis dorsalization at 10 uM treated occasionally at 6 to 8 hrs post-fertilization measured at 48 hrs
Sequence of Vascular endothelial growth factor receptor 2 (Danio rerio) (Q5GIT4 whole entry): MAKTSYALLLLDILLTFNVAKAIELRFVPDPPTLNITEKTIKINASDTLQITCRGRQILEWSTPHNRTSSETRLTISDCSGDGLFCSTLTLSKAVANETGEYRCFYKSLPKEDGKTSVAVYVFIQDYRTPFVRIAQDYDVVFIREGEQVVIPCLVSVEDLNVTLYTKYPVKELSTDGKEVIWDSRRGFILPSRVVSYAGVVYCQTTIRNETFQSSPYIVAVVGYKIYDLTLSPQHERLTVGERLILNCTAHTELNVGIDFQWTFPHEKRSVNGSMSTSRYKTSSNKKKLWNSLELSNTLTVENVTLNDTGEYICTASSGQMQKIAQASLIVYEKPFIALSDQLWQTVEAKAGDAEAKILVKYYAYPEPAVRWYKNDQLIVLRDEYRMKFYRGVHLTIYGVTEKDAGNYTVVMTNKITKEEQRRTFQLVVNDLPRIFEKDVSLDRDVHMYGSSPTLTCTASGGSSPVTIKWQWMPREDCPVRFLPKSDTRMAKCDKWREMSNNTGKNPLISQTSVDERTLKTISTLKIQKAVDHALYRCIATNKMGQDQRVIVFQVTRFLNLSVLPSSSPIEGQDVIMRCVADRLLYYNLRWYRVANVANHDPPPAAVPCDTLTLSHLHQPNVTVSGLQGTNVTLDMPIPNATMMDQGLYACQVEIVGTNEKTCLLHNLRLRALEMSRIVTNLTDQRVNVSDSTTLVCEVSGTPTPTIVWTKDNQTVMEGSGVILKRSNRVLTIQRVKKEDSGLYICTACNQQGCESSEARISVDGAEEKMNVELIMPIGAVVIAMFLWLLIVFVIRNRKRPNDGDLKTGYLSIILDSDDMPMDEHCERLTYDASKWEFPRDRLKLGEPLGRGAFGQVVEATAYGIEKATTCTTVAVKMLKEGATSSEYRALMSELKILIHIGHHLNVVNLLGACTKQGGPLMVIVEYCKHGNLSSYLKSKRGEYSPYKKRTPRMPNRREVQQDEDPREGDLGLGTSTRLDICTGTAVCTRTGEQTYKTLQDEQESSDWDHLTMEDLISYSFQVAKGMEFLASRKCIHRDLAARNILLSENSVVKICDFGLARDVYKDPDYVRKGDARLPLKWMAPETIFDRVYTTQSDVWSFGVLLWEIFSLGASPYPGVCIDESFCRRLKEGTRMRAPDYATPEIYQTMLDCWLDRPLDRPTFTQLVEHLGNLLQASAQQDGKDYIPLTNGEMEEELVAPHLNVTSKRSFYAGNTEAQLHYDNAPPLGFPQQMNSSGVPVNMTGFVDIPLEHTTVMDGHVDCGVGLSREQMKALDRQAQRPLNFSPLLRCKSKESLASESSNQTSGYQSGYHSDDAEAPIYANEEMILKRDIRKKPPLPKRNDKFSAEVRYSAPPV
Method in brief: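 Newly fertilised WT zebrafish eggs were arrayed in triplicate in E3 buffer and kept at 28.5 °C. Compound (10 µM) was added at 6–8 h.p.f. Gross morphology was inspected visually for dorsalisation or ventralisation of the embryonic axis, with photographs at 36–48 h.p.f.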

Danio rerio [20] = organism: Danio rerio; assay: Inhibition of BMPR1 in zebrafish assessed as decrease in eve1 expression at 10 uM treated at 18-somite stage measured at 48 hrs
Danio rerio [21] = organism: Danio rerio; assay: Inhibition of BMPR1 in zebrafish assessed as penetrance of mild embryonic axis dorsalization at 10 uM treated continuously from 4 hrs post-fertilization measured after 48 hrs; parameters: scale not given: the % may be the effect or the level left; method in brief: as §5
Danio rerio [22] = organism: Danio rerio; assay: Inhibition of BMPR1 in zebrafish assessed as severity of embryonic axis dorsalization at 10 uM treated continuously from 2 hrs post-fertilization measured after 48 hrs; parameters: scale not given: the % may be the effect or the level left
Danio rerio [23] = organism: Danio rerio; assay: Inhibition of BMPR1 in zebrafish assessed as penetrance of moderate embryonic axis dorsalization at 10 uM treated continuously from 8 hrs post-fertilization measured at 48 hrs; parameters: scale not given: the % may be the effect or the level left
Danio rerio [24] = organism: Danio rerio; assay: Inhibition of BMPR1 in zebrafish assessed as penetrance of moderate embryonic axis dorsalization at 10 uM treated continuously from 10 hrs post-fertilization measured at 48 hrs; parameters: scale not given: the % may be the effect or the level left; method in brief: as §5
Danio rerio [25] = organism: Danio rerio; assay: Inhibition of BMPR1 in zebrafish assessed as penetrance of mild embryonic axis dorsalization at 10 uM treated at 2 to 4 hrs post-fertilization measured at 48 hrs; parameters: scale not given: the % may be the effect or the level left; method in brief: as §5

SMILES: c1cc(-c2cnn3cc(-c4ccc(OCCN5CCCCC5)cc4)cnc23)ccn1 [DORSOMORPHIN]
- inhibition (Danio rerio [1]): Active
- inhibition (Danio rerio [2]): Active
- IC50 [3]: 470 nM
- inhibition (Mus musculus [4]): Dose-dependent effect
- inhibition (Mus musculus [5]): Active
- inhibition (Mus musculus [6]): Active
- inhibition (Mus musculus [7]): Active
- inhibition (Mus musculus [8]): Active
- inhibition (Mus musculus [9]): Active
- inhibition (Mus musculus [10]): Active
- inhibition (C2C12): Active
- inhibition at 4 µM (Hep 3B2): 27%
- Activity (Danio rerio [11]): 95%
- Activity (Danio rerio [12]): 100%
- Activity (Danio rerio [13]): 0%
- Activity (Danio rerio [14]): 0%
- Activity (Danio rerio [15]): 0%
- Activity (Danio rerio [16]): 19%
- Activity (Danio rerio [17]): 58%
- Activity (Danio rerio [18]): 0%
- inhibition [19]: inactive
- inhibition (Danio rerio [20]): Active
- Activity (Danio rerio [21]): 0%
- Activity (Danio rerio [22]): 100%
- Activity (Danio rerio [23]): 0%
- Activity (Danio rerio [24]): 0%
- Activity (Danio rerio [25]): 10%
